Laboratory results: ChEMBL document CHEMBL4145477, “Inhibitor of the human telomerase reverse trancriptase (hTERT) gene promoter induces cell apoptosis via a mitochondrial-dependent pathway” (Eur J Med Chem, 2018)
Calls of active or inactive are those of the source.

Experiments:
HeLa [1] = assay: Induction of apoptosis in human HeLa cells assessed as increase in cleaved caspase-9 levels at 5 uM after 24 hrs by Western blot analysis; assay type: functional, cell-based
Outline: (§1)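 Treated cells lysed in ice-cold Tris-HCl pH 7.5/NaCl/NP-40 buffer with protease inhibitors. Equal protein separated by SDS-PAGE and transferred to nitrocellulose. Blocked in 5% milk in PBST, primary antibodies overnight at 4 °C, secondary 1 h at room temperature, infrared imaging. β-actin probed alongside.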

HeLa [2] = assay: Induction of apoptosis in human HeLa cells assessed as increase in Bax levels at 5 uM after 24 hrs by Western blot analysis; assay type: functional, cell-based; outline: as §1
HeLa [3] = assay: Induction of apoptosis in human HeLa cells assessed as late apoptotic cells at 5 uM after 48 hrs by Annexin V-FITC/propidium iodide staining-based flow cytometric analysis (reference value: 15%); assay type: functional
HeLa [4] = assay: Inhibition of TERT promoter activity in human HeLa cells assessed as decrease in relative length of telomeres treated up to 22 generations by Q-PCR analysis; assay type: cell-based
Outline: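 HeLa cells cultured with compound or DMSO for 22 generations. Telomere length measured by qPCR as telomere/36B4 single-copy gene (T/S) ratio relative to a reference DNA. Samples run in duplicate, threshold 0.5.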

HeLa [5] = assay: Antiproliferative activity against human HeLa cells at 5 uM by MTT assay; assay type: functional, cell-based; conditions: TDE = time-dependent effect
Outline: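 HeLa cells seeded 5,000/well in triplicate, exposed to 5 µM for 24 or 48 h. MTT added at 0.5 mg/ml final for 4 h at 37 °C in the dark. Formazan dissolved in DMSO and read at 570 nm. Three independent experiments.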

HeLa [6] = assay: Induction of apoptosis in human HeLa cells assessed as decrease in Bcl-2 levels at 5 uM after 24 hrs by Western blot analysis; assay type: functional, cell-based; outline: as §1
L02 = assay: Antiproliferative activity against human LO2 cells at 1 to 16 uM after 48 hrs by MTT assay; assay type: cell-based; conditions: l02, 48 h
Outline: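 L02 cells given 1, 2, 4, 8 and 16 µM for 48 h. Seeded 5,000/well in triplicate. MTT 0.5 mg/ml final, 4 h at 37 °C in the dark, DMSO solubilization, absorbance at 570 nm. Three independent experiments. IC50 from probit regression of relative absorbance.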

HeLa [7] = assay: Inhibition of colony formation in human HeLa cells at 5 uM after 3 weeks; assay type: functional, cell-based
Outline: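 HeLa cells treated with 5 µM and grown 3 weeks. Colonies photographed and colony-formation efficiency quantified.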

HeLa [8] = assay: Induction of apoptosis in human HeLa cells assessed as increase in cleaved caspase-3 levels at 5 uM after 24 hrs by Western blot analysis; assay type: functional, cell-based; outline: as §1
HeLa [9] = assay: Induction of apoptosis in human HeLa cells assessed as chromatin condensation at 5 uM after 48 hrs by DAPI staining-based fluorescence microscopic analysis; assay type: functional, cell-based
Outline: (§2)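 Cells fixed in 5% paraformaldehyde and permeabilized with 0.1% Triton X-100 in PBS. Stained 10 min with DAPI (1 µg/mL) and examined by fluorescence microscopy. Nuclei with chromatin condensation and fragmentation scored apoptotic.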

HeLa [10] = assay: Induction of apoptosis in human HeLa cells assessed as early apoptotic cells at 5 uM after 48 hrs by Annexin V-FITC/propidium iodide staining-based flow cytometric analysis (reference value: 9.5%); assay type: functional
[11] = (§3) Inhibition of human TERT promoter activity expressed in human HeLa cells after 24 hrs by luciferase reporter gene assay; assay type: cell-based
Outline: (§4)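 HeLa cells co-transfected with hTERT promoter–luciferase (P-3996) or pGL2 vector plus pCMV-β-gal. Replated at 5×10^3/well, then treated 24 h in DMEM with 3% FBS at 1–16 µM. Luciferase normalized to β-galactosidase and expressed as fold of 0.1% DMSO control. Three repeats.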

HeLa [12] = assay: Induction of apoptosis in human HeLa cells assessed as cell shrinkage at 5 uM after 48 hrs by DAPI staining-based fluorescence microscopic analysis; assay type: functional; outline: as §2
HeLa [13] = assay: Induction of apoptosis in human HeLa cells assessed as necrotic cells at 5 uM after 48 hrs by Annexin V-FITC/propidium iodide staining-based flow cytometric analysis (reference value: 1.5%); assay type: functional
HeLa [14] = assay: Induction of apoptosis in human HeLa cells assessed as viable cells at 5 uM after 48 hrs by Annexin V-FITC/propidium iodide staining-based flow cytometric analysis (reference value: 74%); assay type: functional; conditions: read-out: Activity
HeLa [15] = assay: as §3; assay type: cell-based; outline: as §4

## O=C1/C(=N\O)c2c(-c3ccc(C(F)(F)F)cc3)cccc2N1Cc1ccc(Cl)cc1
HeLa [1]
  Activity: Active
HeLa [2]
  Activity: Active
HeLa [3]
  Activity: 29.1%
HeLa [4]
  inhibition: Active
HeLa [5]
  Activity: Tde
HeLa [6]
  Activity: Active
L02
  Activity: Non-Toxic
HeLa [7]
  inhibition: Active
HeLa [8]
  Activity: Active
HeLa [9]
  Activity: Active
HeLa [10]
  Activity: 30.6%
[11]
  EC50: 5 µM
HeLa [12]
  Activity: Active
HeLa [13]
  Activity: 2.2%
HeLa [14]
  viability at 5 µM: 38%

## COc1ccc(-c2cccc3c2/C(=N/O)C(=O)N3Cc2ccc(Cl)cc2)cc1
[11]
  EC50: 12 µM

## O=C1/C(=N\O)c2c(Cl)cccc2N1Cc1ccc(Cl)cc1
[11]
  EC50: 13 µM

## O=C1/C(=N\O)c2c(Br)cccc2N1Cc1ccc(Cl)cc1
[11]
  EC50: 6 µM

## O=C1/C(=N\O)c2c(I)cccc2N1Cc1ccc(Cl)cc1
[11]
  EC50: 14 µM
HeLa [15]
  inhibition: Dose-dependent effect
